This note sets out measurements from ChEMBL document CHEMBL4346686, “Discovery and biological evaluation of novel androgen receptor antagonist for castration-resistant prostate cancer” (Eur J Med Chem, 2019).

Data set [1] in a line: Antiproliferative activity against human LNCaP-AR cells assessed as reduction in cell viability incubated for 6 days by CCK8 assay. Type of data set: functional, cell-based. The note with it: 144 h. The method, boiled down:
(§1)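 Cells seeded (2×10^4 per well for VCaP, 1–3×10^3 for the others) and compound added after 24 h as a 9-point, 3-fold serial dilution. Exposure 6 days, then CCK-8 for 1–4 h and absorbance at 450 nm. IC50 from curve fit, mean of at least two independent experiments run in duplicate.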
Background: Formazan colour is commonly taken as a measure of viable cells.

For the next data set, the system named is CWR22R. Briefly: Antiproliferative activity against human 22Rv1 cells assessed as reduction in cell viability incubated for 6 days by CCK8 assay. Type of data set: functional, cell-based. The note with it: 22Rv1, 144 h. In outline:
as §1

In another data set the test system is PC-3. Briefly: Antiproliferative activity against human PC3 cells assessed as reduction in cell viability incubated for 6 days by CCK8 assay. Type of data set: functional, cell-based. The conditions noted are these: PC-3, 144 h. The method, boiled down:
as §1

The test system of a further data set is L02. Briefly: Antiproliferative activity against human L02 cells assessed as reduction in cell viability incubated for 6 days by CCK8 assay. Type of data set: cell-based. The conditions noted are these: L02, 144 h. In outline: as §1
For data set [2], the target named is T1, Androgen receptor (Homo sapiens) (UniProt P10275).
T1 sequence (whole entry): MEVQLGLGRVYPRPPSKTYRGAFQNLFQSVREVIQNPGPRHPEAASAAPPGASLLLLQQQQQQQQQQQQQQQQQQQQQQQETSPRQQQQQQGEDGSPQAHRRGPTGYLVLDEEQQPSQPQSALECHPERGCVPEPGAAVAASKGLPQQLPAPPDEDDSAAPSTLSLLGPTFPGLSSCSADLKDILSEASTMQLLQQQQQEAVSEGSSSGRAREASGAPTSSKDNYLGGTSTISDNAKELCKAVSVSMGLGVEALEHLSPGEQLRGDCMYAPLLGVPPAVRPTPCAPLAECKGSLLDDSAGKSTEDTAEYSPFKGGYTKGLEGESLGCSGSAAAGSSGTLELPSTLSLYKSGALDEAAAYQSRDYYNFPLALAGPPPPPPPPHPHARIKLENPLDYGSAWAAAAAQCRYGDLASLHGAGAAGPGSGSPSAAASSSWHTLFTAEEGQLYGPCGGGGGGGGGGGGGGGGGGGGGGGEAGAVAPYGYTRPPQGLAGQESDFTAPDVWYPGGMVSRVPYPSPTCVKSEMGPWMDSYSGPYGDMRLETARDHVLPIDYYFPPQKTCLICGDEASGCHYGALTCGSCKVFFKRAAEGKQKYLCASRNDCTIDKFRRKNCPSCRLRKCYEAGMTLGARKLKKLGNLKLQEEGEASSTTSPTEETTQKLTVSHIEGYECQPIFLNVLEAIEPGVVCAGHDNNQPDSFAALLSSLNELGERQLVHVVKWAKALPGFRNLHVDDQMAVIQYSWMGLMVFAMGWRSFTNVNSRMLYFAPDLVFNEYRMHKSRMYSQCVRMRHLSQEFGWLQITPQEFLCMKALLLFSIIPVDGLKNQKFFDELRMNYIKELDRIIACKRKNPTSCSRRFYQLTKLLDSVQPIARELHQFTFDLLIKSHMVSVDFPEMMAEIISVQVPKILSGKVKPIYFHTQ
Briefly: Potency index, ratio of IC50 for enzalutamide to IC50 for compound for competitive displacement of [3H]R1881 from human AR expressed in LNCaP cells incubated for 24 hrs by scintillation counting method based radioligand competitive binding assay. Type of data set: cell-based. (In general: Displacement assays read how much labelled ligand stays bound in the presence of the test substance.)

Data set [3] concerns the target T2, Steroid 17-alpha-hydroxylase/17,20 lyase (Homo sapiens, UniProt P05093).
T2 sequence (P05093 whole entry): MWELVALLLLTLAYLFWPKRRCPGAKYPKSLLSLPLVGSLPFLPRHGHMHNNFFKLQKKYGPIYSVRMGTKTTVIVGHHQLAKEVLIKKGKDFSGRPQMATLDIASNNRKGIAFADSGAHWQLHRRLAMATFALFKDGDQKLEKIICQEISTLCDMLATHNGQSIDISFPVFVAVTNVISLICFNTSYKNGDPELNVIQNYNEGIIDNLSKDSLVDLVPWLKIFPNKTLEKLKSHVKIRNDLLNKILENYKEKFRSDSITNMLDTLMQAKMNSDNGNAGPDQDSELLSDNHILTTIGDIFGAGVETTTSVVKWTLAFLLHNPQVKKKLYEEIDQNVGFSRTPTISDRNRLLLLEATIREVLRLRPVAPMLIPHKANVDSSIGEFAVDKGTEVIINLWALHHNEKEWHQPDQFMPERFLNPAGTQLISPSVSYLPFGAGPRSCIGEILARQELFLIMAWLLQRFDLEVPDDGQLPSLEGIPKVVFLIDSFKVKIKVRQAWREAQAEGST
Briefly: Inhibition of C-myc/DDK tagged human CYP17A1 expressed in HEK293T cells assessed as reduction in formation of 17-OHP at 10 uM incubated for 30 mins by LC-MS/MS analysis. The note with it: 0.5 h, 10 µM. Type of data set: cell-based. In outline:
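CYP17A1 activity measured as 17α-hydroxyprogesterone formation in 50 mM Tris pH 7.4, 5 mM MgCl2. Incubation 30 min at 37 °C, quenched with 20% trichloroacetic acid; product quantified by LC-MS/MS. Mean ± SD, n = 2.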

A short description of data set [4]: Cmax in Sprague-Dawley rat at 30 mg/kg, po measured at 0.5 hrs by LC-MS/MS analysis. The class given is ADME, organism-based. Also on record: dose 30 mg/kg, route oral. The conditions noted are these: in vivo. The method, boiled down:
(§2)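 Male SD rats (N = 3), single oral 30 mg/kg in PEG200/DMA (9:1, v/v). Blood from retrobulbar vein at 0–24 h; heparinized plasma, protein precipitation with methanol, LC-MS/MS quantitation; parameters by non-compartmental analysis.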

Data set [5] is described as follows: Half life in Sprague-Dawley rat at 30 mg/kg, po measured upto 24 hrs by LC-MS/MS analysis. The class given is ADME, organism-based. The conditions noted are these: in vivo. In outline:
as §2

A short description of data set [6]: AUC (0 to t) in Sprague-Dawley rat at 30 mg/kg, po measured upto 24 hrs by LC-MS/MS analysis. Type of data set: ADME, organism-based. On the set-up: time < 24 hr, dose 30 mg/kg, route oral. The note with it: in vivo.
The subject of the next data set is VCaP. Briefly: Antitumor activity against human VCaP cells xenografted in BALB/c nude mouse assessed as inhibition of tumor growth at 30 mg/kg, po qd administered for 40 days relative to control. The class given is functional. The conditions noted are these: Mus musculus, VCaP, po, 960 h; read-out: TGI. The method, boiled down:
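Male BALB/c nude mice, 5 weeks old, s.c. 1 × 10^7 VCaP cells in DMEM/Matrigel (1:1). Castrated under Nembutal at 150–200 mm3 and randomized (n = 8–10). Once tumors regrew to 200–350 mm3, oral 30 mg/kg qd for 40 days. TGI = [1 − (T − T0)/(C − C0)] × 100 from mean tumor volumes on first and last treatment days.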
Background: A xenograft is tissue or cells of one species grown in another, often human tumour cells in immunodeficient mice.

Data set [7] can be described thus: Toxicity in BALB/c nude mouse xenografted with human VCaP cells assessed as weight loss at 30 mg/kg, po qd administered for 40 days relative to control. Type of data set: organism-based. The conditions noted are these: in vivo, 960 h.
Data set [8] in a line: Tmax in Sprague-Dawley rat at 30 mg/kg, po measured upto 24 hrs by LC-MS/MS analysis. Type of data set: ADME, organism-based. The conditions noted are these: in vivo. In outline:
as §2

Data set [9] in a line: AUC ( 0 to infinity) in Sprague-Dawley rat at 30 mg/kg, po measured upto 24 hrs by LC-MS/MS analysis. Type of data set: ADME, organism-based. Also on record: dose 30 mg/kg, time infinity, route oral. The conditions noted are these: in vivo. The method, boiled down:
as §2

For orientation: IC50 means the concentration that gives 50% inhibition. Usually Cmax stands for the maximum level reached in the sampled fluid or tissue. As usually defined, the half-life is the time in which the quantity being followed falls by half. For orientation: AUC(0-t) means the area under the concentration-time curve up to a stated or last time point. In general, Tmax refers to the time from dosing to the highest level. As a reminder, the AUC(0-inf) is total exposure, with the tail of the curve extrapolated. A lower AUC(0-inf) goes with low exposure. In the case of `Cc1ccc(-c2c(C)noc2C)cc1Nc1ccc(C#N)c(Cl)c1`, the IC50 in [1] was 0.43 µM; in the data set with CWR22R, 3.5 µM; in the data set with PC-3 it was 23.3 µM; in the data set on L02, 11.3 µM. Also, the Ratio IC50 in [2] turned out to be 8. Besides, the “inhibition (INH)” value in [3] is “Not Active”. The same compound showed a Cmax in data set [4] of 2320 ng/mL. Further, in data set [5], the half-life is 4.4 h. In data set [6], the AUC(0-t) at 24 h worked out at 4040 ng·h/mL. Moreover, the inhibition in vivo at 30 mg/kg in the data set with VCaP came to 44.7%. The Activity result in [7] is reported as “Non-Toxic”. For the same compound, in [8], the time of peak concentration (Tmax) turned out to be 0.5 h. Also, the AUC(0-inf) in [9] is 4060 ng·h/mL.
